# M5 ag – agonists of human muscarinic M5 receptor (CHRM5) | P08912 | CHO-K1 hM5 cells, Fluo-8 calcium fluorescence; 0% DMSO wells, 100% maximal acetylcholine response | activation, % at 3 µM | hit rate 0.19% among 360,000 | AID 624037;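 active = activation above the run's mean over test compounds plus 3 SD, cut at about 23% in these data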;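 note: signal is peak over basal fluorescence ratio across the kinetic read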
# Target sequence (P08912 whole entry, looked up): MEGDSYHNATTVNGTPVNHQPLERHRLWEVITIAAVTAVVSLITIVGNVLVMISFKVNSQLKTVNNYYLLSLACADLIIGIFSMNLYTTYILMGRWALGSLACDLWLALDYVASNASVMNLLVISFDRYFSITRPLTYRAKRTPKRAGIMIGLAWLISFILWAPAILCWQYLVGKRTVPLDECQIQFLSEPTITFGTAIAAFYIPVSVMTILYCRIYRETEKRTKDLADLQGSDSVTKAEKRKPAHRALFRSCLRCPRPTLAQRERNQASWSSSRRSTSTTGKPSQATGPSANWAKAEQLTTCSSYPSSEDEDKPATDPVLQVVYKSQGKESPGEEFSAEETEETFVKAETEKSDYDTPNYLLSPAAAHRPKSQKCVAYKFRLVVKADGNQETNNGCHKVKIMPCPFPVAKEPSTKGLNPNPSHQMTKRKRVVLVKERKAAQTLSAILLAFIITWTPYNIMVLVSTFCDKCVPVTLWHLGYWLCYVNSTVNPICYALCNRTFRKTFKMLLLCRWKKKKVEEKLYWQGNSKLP
# M5 antag – blocks acetylcholine activation of human M5 receptor; P08912; CHO-hM5 cells, Fluo-8 calcium fluorescence, ACh EC80; inhibition, % at 3 µM; hit rate 0.59% among 360,000;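 active = inhibition above a per-plate cutoff, the mean of that plate's test compounds plus 3 SD, cut at about 27% in these data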;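 note: 0% = acetylcholine EC80 with DMSO and 100% = DMSO without agonist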
# CHRM4 antagonist – CHRM4 antagonism in calcium assay; hit rate 0.73% among 360,000; inhibition, % at 3 µM; P08173; CHO-hM4 cells, ACh EC80, Fluo-8 calcium fluorescence; AID 624125;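 active = inhibition above its plate's cutoff, the mean inhibition of sample wells plus 3 SD, cut at about 27% in these data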;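 note: 0% = acetylcholine EC80 with DMSO and 100% = DMSO without agonist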
# M4 PAM – positive allosteric modulators of human muscarinic M4 receptor. CHO-K1 hM4/Gqi5, Fluo-8 calcium fluorescence, ACh EC20; 0% = ACh EC20, 100% = maximal ACh. activation, % at 3 µM. hit rate 0.4% among 360,000;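 active = activation above its plate's cutoff, the mean activation of sample wells plus 3 SD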
# M4 ag – CHRM4 agonism in calcium assay; P08173; CHO-K1 hM4/Gqi5, Fluo-8 calcium fluorescence; vehicle 0%, full acetylcholine response 100%; activation, % at 3 µM; hit rate 0.14% among 360,000;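 active = activation above the run mean over all test wells plus 3 SD, cut at about 32% in these data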;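 note: peak over basal fluorescence ratio per well then scaled between controls; 0% = DMSO wells and 100% = acetylcholine at EC100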
# M5 PAM – potentiates acetylcholine response at human M5 receptor. hit rate 0.3% among 360,000. CHO-K1 hM5, Fluo-8 calcium, ACh EC20 PAM; 0% = ACh EC20, 100% = ACh EC100. activation, % at 3 µM. P08912;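 active = activation above the run cutoff, the mean activation of all test compounds plus 3 SD, cut at about 18% in these data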
#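 System: CHO-K1 cell line with stable human muscarinic M5 receptor expression | Also added: EC20 acetylcholine as agonist stimulus | Compound: One concentration, 3 µM final (nominal) | Timing: Fluo-8 loading 80 min at 37 °C plus 30 min room temperature | Measured by: Fluo-8 calcium dye fluorescence, kinetic read | Read-out basis: % activation, ACh-normalized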
# Active calls of the source: *. An excerpt weighted towards active compounds, which were near 1.9% of everything screened.
SMILES,M5 ag,M5 antag,CHRM4 antagonist,M4 PAM,M4 ag,M5 PAM
Cc1cc2n(n1)C(c1ccc(O)cc1)Nc1ccccc1-2 (centres undefined),6.2,0.0,13.2,30.3*,1.0,-0.6
Cc1ccc(SC(=O)c2c([N+](=O)[O-])c(C)nn2C)cc1,-18.9,16.5,56.9*,-15.1,-0.6,-30.0
Cc1ccc(NC(=S)NCc2cccnc2)cc1,-2.7,-6.9,1.1,15.9*,0.9,2.4
CCCCN(CCCC)c1cn[nH]c(=O)c1Cl,-12.8,10.8,42.6*,-13.4,-1.2,-26.3
O=C(O)C1CCC2CCCC21 (centres undefined),1.2,1.6,3.5,-1.7,0.6,0.1
CCCCCc1ccc(OCCCC[n+]2ccc(C)cc2)c(CCCCC)c1,-16.8,21.8,48.1*,-24.4,10.7,-31.3
CN1CCN(CC#CCC(O)(c2ccccc2)c2ccccc2)CC1,-3.5,-10.7,0.3,5.6,1.2,7.8
O=C(O)c1cccc(OCCN2CCCC2=O)c1,1.8,-3.4,-1.5,3.0,-0.2,4.4
COc1ccc(-n2c(Cc3cccn3C)nnc2SCC(=O)Nc2cccc(OC)c2)cc1,4.4,3.7,-5.3,18.5*,-1.4,-6.3
Nc1[nH]ncc1-c1ccc(Cl)cc1,2.3,-7.3,1.9,37.8*,3.3,8.0
CCOc1ccc(NC(=O)CCn2c(=S)oc3ccccc32)cc1,-1.2,20.5,18.0,27.4*,0.9,8.7
Cc1cccc(C2(c3cccc(C)c3)CC2C(=O)Nc2ccc([N+](=O)[O-])cc2O)c1 (centres undefined),2.0,32.8*,27.2*,-13.1,6.8,-21.4
CN(c1ccccc1)S(=O)(=O)c1cccc(NC(=O)CSc2nnc(N)s2)c1,3.9,16.5,11.1,-13.6,13.4,-17.4
COc1ccc(Cl)cc1NC(=O)c1nnn(CC(=O)Nc2ccc3c(c2)OCO3)c1N,-3.0,-9.3,8.5,19.9*,1.6,3.2
Cc1ccc(NC(=O)C2(C)CCN2Cc2csc3ccccc23)cc1 (centres undefined),-4.0,6.9,45.9*,-13.6,-0.5,-17.7
CCOc1ccc(NC(C(=O)Nc2cccc(C(C)=O)c2)c2ccccc2)cc1 (centres undefined),-3.6,3.6,-1.5,-6.0,2.8,-3.3
O=C1CSC(=Nc2ccccc2[N+](=O)[O-])N1,-3.4,-0.2,-9.2,-0.9,0.7,-0.1
Cc1cc2oc(=O)cc(CN3CCOCC3)c2cc1Cl,-1.9,2.4,-5.6,-1.3,1.5,-1.7
CCCCCC[n+]1c(-c2ccc(Cl)cc2Cl)csc1Nc1ccccc1,-0.3,-4.5,-10.0,1.3,0.2,-2.6
CCC(OC(=O)c1nsc(Cl)c1Cl)C(=O)NC(C)(C)C (centres undefined),-0.6,-6.2,-1.1,0.3,1.0,8.9
Cc1ccc(S(=O)(=O)NC(=O)C2(C)CCN2C(=O)c2c(C)noc2C)cc1 (centres undefined),0.3,0.0,-13.1,3.9,0.6,2.3
COC(=O)NNC(=O)C12CC3CC(CC(C3)C1)C2,-0.6,-6.9,-2.8,10.6,1.6,2.4
CCCCn1c(N)c(N(CCC(C)C)C(=O)c2oc3ccc(OCC)cc3c2C)c(=O)[nH]c1=O,-0.1,5.4,-12.4,9.9,2.2,0.2
COc1cccc(/C=N/NC(=O)C(=O)N2CCCCCC2)c1OC,-1.9,-8.4,-12.7,2.4,1.0,7.9
C#CCOCCOCCOCCNc1nc(N2CCN(C(=O)CCCCCCCCCCNC(=O)Cn3cc(CCCCCN)nn3)CC2)nc(N2CCN(C(=O)CCCCCCCCCCNC(=O)[C@H]([C@@H](C)CC)n3cc(CCCCN=C(N)N)nn3)CC2)n1,-8.6,14.0,41.0*,-14.5,-0.9,-15.7
SMILES,M5 ag,M5 antag,CHRM4 antagonist,M4 PAM,M4 ag,M5 PAM
COc1cc(C(=O)NCc2ccccc2)ccc1OC(F)F,-2.0,10.0,-1.4,2.7,0.5,-6.4
COc1cccc(C(C)NC(=O)C2CCCC2)c1 (centres undefined),2.8,-20.7,-19.0,2.7,1.3,7.3
Cc1ccc(NC(=O)C2=C(c3ccccc3)S(=O)(=O)CCS2(=O)=O)cc1,-4.6,9.7,39.4*,1.8,4.8,-1.7
OC[C@@H]1CN(Cc2cccc(C(F)(F)F)c2)C[C@H](n2cnc3c(NCc4ccncc4)ncnc32)O1,2.8,-1.6,3.0,-4.1,1.8,-0.5
O=C(Nc1cccc(Br)c1)Oc1cccc2cccnc12,8.7,33.8*,17.4,-9.5,14.5,-21.2
O=C(CNS(=O)(=O)c1ccccc1)OCC(=O)c1c[nH]c2ccccc12,0.0,4.1,1.3,-1.0,9.2,-12.6
COCCNC(=O)C1(C)CCN(C(=O)c2cc(C(C)(C)C)nn2C)C1 (centres undefined),0.1,-4.2,-8.1,-2.0,0.4,-1.2
O=c1c(-c2c(O)cc(O)c3c2O[C@H](c2ccc(O)cc2)CC3)c(-c2ccc(O)cc2)oc2cc(O)cc(O)c12,3.5,19.9,15.4,-11.2,23.9,-28.1
CCN1CCN(CC(=O)N2c3ccccc3Sc3ccccc32)CC1,-8.3,4.7,31.4*,-14.9,2.2,-19.0
COC(=O)c1ccc(OCC(=O)NC2CCCCCC2)cc1,0.3,1.4,-0.7,-1.2,6.3,5.2
O=[N+]([O-])c1ccccc1N/N=C/c1c[nH]c2ccccc12,-3.8,-0.9,0.7,4.6,1.5,-0.7
Cc1ccc(S(=O)(=O)n2nnc3ccccc32)c(C)c1C,-1.2,-2.9,-2.0,24.4*,1.6,6.5
Cc1ccc(C)c(NC(=S)N(C)CCc2ccccn2)c1,-3.2,-5.0,-5.0,17.9*,1.3,10.2
Oc1ccccc1NCC(O)Cn1ccc2ccccc21 (centres undefined),-0.1,8.9,35.1*,17.8,2.9,6.3
CCCOc1ccc(/C=C/C(=O)O)cc1OC,0.8,6.6,-15.3,19.3*,0.7,-0.3
Cc1ccc(CNc2nc(NCc3ccccc3)nc3ccsc23)c(C)c1,9.4,28.1*,28.2*,-13.1,22.2,-17.7
COc1ccc(-c2sc3ccccc3c2-c2ccc(OCCN(C)C)cc2)cc1,-6.4,12.3,36.1*,0.1,4.3,-12.8
COc1ccc(/C=C2\CN(Cc3ccccc3)C/C(=C\c3ccc(OC)c(O)c3)C2=O)cc1O,2.3,27.0*,23.8,-17.7,23.7,-11.0
Cn1c(=O)[nH]c(=O)c2c1nc(CN1CCN(c3ccccc3F)CC1)n2CCCc1ccccc1,-0.5,-8.5,-15.2,22.2*,0.0,-1.2
O=C(O)c1ccccc1C(=O)NCc1ccc2c(c1)OCO2,-4.6,7.3,7.8,3.4,0.0,-1.3

# Source: PubChem BioAssay
